In PMC6226357 (Breast cancer research and treatment, 2018):
Read-outs that look alike come from different tables or passages of the source.

Legend:
estradiol = details: cited from earlier work
metastatic breast cancer = details: cited from earlier work
[1] = system: women with locally advanced or metastatic TNBC or ER+ breast cancer; assay: Phase 1 safety and tolerability: treatment-emergent adverse events and DLT; type: in vivo, human
[2] = system: tamoxifen-resistant MCF7 xenograft; details: tamoxifen-resistant MCF7 mouse xenograft, compared to enzalutamide; cited from earlier work
[3] = system: MCF7 (ER+/low AR expression); details: higher potency/efficacy than enzalutamide; cited from earlier work
[4] = system: unresectable locally advanced or metastatic breast cancer; assay: Efficacy: clinical benefit rate and tumor response; type: in vivo, human
Procedure, shortened: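 Women with triple-negative or postmenopausal ER+/HER2− unresectable locally advanced or metastatic disease took oral 150-mg tablets once daily in continuous 28-day cycles, in de-escalating cohorts. Imaging used bone scan, CT and/or MRI matching the baseline modality, every 2 months in year one and every 3 months thereafter. Clinical benefit was stable disease, partial or complete response (RECIST 1.1), scored at 16 weeks for TNBC and 24 weeks for ER+.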

[5] = system: H16N2 (AR-/PR-/low ER expression); details: higher potency/efficacy than enzalutamide; cited from earlier work
[6] = system: women with locally advanced or metastatic TNBC or ER+ breast cancer; assay: Treatment duration, discontinuations and dose modifications; type: in vivo, human; details: all dose cohorts; Twenty-one percent
Procedure, shortened: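 Dosing was oral, once daily, in continuous 28-day cycles. Drug was stopped for loss of clinical benefit, an adverse event precluding further participation, or withdrawal of consent. Toxicity was graded by NCI CTCAE v4.03. Evaluations were every two weeks in Cycle 1, then monthly through the end-of-treatment visit.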

[7] = Pharmacokinetics after a single dose of seviteronel; type: in vivo, human
Procedure, shortened: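 Women took a single oral dose as 150-mg tablets. Blood was drawn before dosing and at 0.5, 1, 2, 4, 6, 8 and 24 h afterward. Plasma drug was measured by LC-MS/MS, with a lower limit of quantification of 20 ng/mL (0.05 uM). Parameters were derived by noncompartmental analysis.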

[8] = system: MDA-MB-453 cells (ER−/AR+); details: higher potency/efficacy than enzalutamide; cited from earlier work
[9] = system: CYP17 lyase versus CYP17 17-α hydroxylase; details: cited from earlier work
[10] = system: tamoxifen-resistant MCF7 cells (TAMR); details: higher potency/efficacy than enzalutamide; cited from earlier work
[11] = system: AR, wild-type and mutated forms (e.g., F876L and T877A); details: cited from earlier work
[12] = phase 2 TBCRC011, AR+ (ER−/PR−) metastatic breast cancer, N = 26
[13] = MDV3100-11, AR+ TNBC, N = 118, intent to treat AR > 0%, ref (12)
[14] = randomized phase 2, metastatic ER+ breast cancer, N = 297

Compound: N#Cc1ccc(C(c2ccc(C#N)cc2)n2cncn2)cc1 [letrozole]
- Decline in estradiol (estradiol; postmenopausal women with ER+ BC, by 3 months of treatment): approximately 36%

Compound: CC(O)(CS(=O)(=O)c1ccc(F)cc1)C(=O)Nc1ccc(C#N)c(C(F)(F)F)c1 (stereo not shown) [bicalutamide]
- 24-week CBR (metastatic breast cancer; [12]): 19%
- Median progression-free survival (PFS) (metastatic breast cancer; [12]): 12 weeks
- Objective responses (metastatic breast cancer; [12]): no objective responses

Compound: CNC(=O)c1ccc(N2C(=S)N(c3ccc(C#N)c(C(F)(F)F)c3)C(=O)C2(C)C)cc1F [enzalutamide]
- 16-week CBR (metastatic breast cancer; [13]): 25%
- 24-week CBR (metastatic breast cancer; [13]): 20%
- Median PFS (metastatic breast cancer; [13]): 12.6 weeks
- Increase in estradiol (estradiol; given in combination with anastrozole): 40%
- Increase in estradiol (estradiol; given in combination with exemestane): 13%

Compound: C=C1C[C@@H]2[C@H](CC[C@]3(C)C(=O)CC[C@@H]23)[C@@]2(C)C=CC(=O)C=C12 [exemestane]
- Median PFS (metastatic breast cancer; [14]): 3.7 months

Compound: C[C@]12CC[C@H](O)CC1=CC[C@@H]1[C@@H]2CC[C@]2(C)C(c3cccnc3)=CC[C@@H]12 [abiraterone]
- 24-month CBR (metastatic breast cancer; metastatic AR+ TNBC, N = 30, evaluable AR ≥ 10%): 20%
- 24-month CBR (metastatic breast cancer; metastatic ER+/AR+ breast cancer, N = 32, evaluable AR ≥ 1%): 22%
- Median PFS (metastatic breast cancer; [14]): 3.7 months

Compound: CC(C)[C@](O)(c1ccc2cc(OC(F)F)c(OC(F)F)cc2c1)c1c[nH]nn1 [Seviteronel]
- Deaths reported ([1]; all considered unrelated to study drug (disease progression n=2, hepatic failure n=1, ischemic stroke n=1)): 4
- Fatigue, AE incidence ([1]; female, human, in vivo): 37%
- Nausea, AE incidence ([1]; female, human, in vivo): 42%
- Subjects with SAE Gr 3 or greater ([1]; female, human, in vivo): 12 subjects
- Tremor, AE incidence ([1]; female, human, in vivo): 42%
- Vomiting, AE incidence ([1]; female, human, in vivo): 37%
- Recommended phase 2 dose (RP2D) in women ([1]; female, human, in vivo, po): 450 mg QD
- Hepatic transaminase elevation ([1]; in vivo): not associated with hepatic transaminase elevation
- Hypokalemia ([1]; in vivo): not seen
- Serious adverse events (SAE) Gr 3 or greater, number of events ([1]; in vivo): Fifteen
- Tolerability ([1]; in vivo, po): generally well tolerated
- Survival [2]: increased survival
- Tumor growth [2]: inhibited tumor growth
- Estrogen-stimulated proliferation and cell growth in a soft agar assay [3]: inhibited
- Subjects reaching at least CBR16 ([4]; 450 mg QD cohort (RP2D), 2 TNBC CBR16 and 2 ER+ CBR24): 4 of 7
- Subjects reaching CBR24 (24-week clinical benefit rate) ([4]; across dose groups, 2 of 19 subjects): 11%
- Subjects reaching at least CBR16 (16-week clinical benefit rate) ([4]; across dose groups, Five of 19 subjects): 26.3%
- Objective tumor responses ([4]; all dose cohorts): no objective tumor responses
- Cellular proliferation [5]: inhibited
- Subjects with a dose reduction due to an AE [6]: 4/19
- half-life ([7]; female, human, plasma, oral, 750 mg, Half-life, single dose, across 450, 600, 750 mg): 6.4 to 8.4 h
- Dose relationship of peak and trough plasma concentrations and AUC ([7]; single dose, 450-750 mg, women): dose-proportional relationship
- Relationship between exposure and body surface area and body mass index ([7]; three dose levels combined): moderate relationship
- DHT-stimulated growth [8]: inhibited
- Selectivity for CYP17 lyase versus CYP17 17-α hydroxylase inhibition [9]: approximately 10 fold
- Growth of tamoxifen-resistant MCF7 cells [10]: inhibited
- AR inhibition mechanism [11]: competitive antagonism
